Activity calls are given as the source filed them. The calls are words filed in the database; no cut-off is given here.
Tests used:
Candida albicans = test: Antimicrobial activity against Candida albicans; format: functional, organism-based
Escherichia coli = test: Antimicrobial activity against Escherichia coli; format: functional, organism-based
[1] = Inhibition of NO synthase activity in mouse B10R cells assessed as LPS-induced NO production after 24 hrs; format: cell-based
Outline: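 B10R macrophages stimulated with […] (0.5 µg/mL). NO-synthase activity was read as NO2- production over 24 h, and an IC50 was derived.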

Staphylococcus aureus = test: Antimicrobial activity against Staphylococcus aureus; format: functional, organism-based
Enterococcus faecalis = test: Antimicrobial activity against Enterococcus faecalis; format: functional, organism-based
[2] = Cytotoxicity against resting human lymphocytes by MTT assay; format: cell-based; conditions: Lymphocyte
Pichia kudriavzevii = test: Antimicrobial activity against Candida krusei; format: functional, organism-based
Streptococcus pyogenes = test: Antimicrobial activity against Streptococcus hemolyticus; format: functional, organism-based
[3] = Cytotoxicity against mitogen-activated human lymphocytes by MTT assay; format: cell-based; conditions: Lymphocyte
Candida parapsilosis = test: Antimicrobial activity against Candida parapsilosis; format: functional, organism-based
Candida tropicalis = test: Antimicrobial activity against Candida tropicalis; format: functional, organism-based

CC[C@H](C)[C@H](NC(C)=O)C(=O)N[C@H]1CCCNC(=O)[C@H]([C@@H](C)CC)NC(=O)[C@H]([C@@H](C)CC)NC(=O)[C@@H]2CCCN2C(=O)[C@@H](Cc2ccccc2)NC1=O [PSEUDACYCLIN A]
inhibition (Candida albicans): inactive
inhibition (Escherichia coli): inactive
IC50 [1]: 41.4 µM
inhibition (Staphylococcus aureus): inactive
inhibition (Enterococcus faecalis): inactive
IC50 [2]: 32 µM
inhibition (Pichia kudriavzevii): inactive
inhibition (Streptococcus pyogenes): inactive
IC50 [3]: 12.9 µM
inhibition (Candida parapsilosis): inactive
inhibition (Candida tropicalis): inactive

Reference: ChEMBL document CHEMBL1165989, “Characterization of pseudacyclins A-E, a suite of cyclic peptides produced by Pseudallescheria boydii” (J Nat Prod, 2010)
